Experiments:
[1] = target: Intercellular adhesion molecule 1 (Homo sapiens, UniProt P05362); test: In vitro potency against TNF alpha induced expression of intercellular adhesion molecule-1 on human vascular endothelial cells using CAM ELISA assay
Outline: (§1)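 Surface E-selectin, ICAM-1 or VCAM-1 was detected with mouse monoclonal primary antibody (overnight, 4 °C), then HRP anti-mouse IgG and OPD, with absorbance read at 490 nm. IC50 from triplicates; SEM across repeat triplicate runs.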

E-selectin = target: T1, E-selectin (Homo sapiens, UniProt P16581); test: In vitro potency against TNF alpha induced expression of Selectin E on human vascular endothelial cells using CAM ELISA assay; outline: as §1
T1 sequence (P16581 whole entry): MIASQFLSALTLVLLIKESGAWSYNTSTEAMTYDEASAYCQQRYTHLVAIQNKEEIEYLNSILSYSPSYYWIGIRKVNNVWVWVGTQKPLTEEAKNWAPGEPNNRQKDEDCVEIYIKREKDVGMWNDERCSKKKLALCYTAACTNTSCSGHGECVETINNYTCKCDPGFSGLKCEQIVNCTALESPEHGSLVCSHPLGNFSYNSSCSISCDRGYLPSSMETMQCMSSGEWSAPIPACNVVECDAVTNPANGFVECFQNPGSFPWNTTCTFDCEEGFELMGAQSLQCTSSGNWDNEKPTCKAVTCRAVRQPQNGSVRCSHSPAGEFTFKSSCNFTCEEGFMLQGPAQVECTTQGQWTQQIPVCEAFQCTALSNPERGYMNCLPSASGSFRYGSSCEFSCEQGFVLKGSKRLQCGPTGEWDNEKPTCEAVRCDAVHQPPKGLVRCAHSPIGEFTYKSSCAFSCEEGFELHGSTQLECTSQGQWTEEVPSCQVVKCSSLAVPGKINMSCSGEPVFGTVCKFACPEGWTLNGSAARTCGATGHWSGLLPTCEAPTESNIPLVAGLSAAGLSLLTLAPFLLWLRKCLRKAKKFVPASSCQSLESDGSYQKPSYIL

[2] = target: T2, Vascular cell adhesion protein 1 (Homo sapiens, UniProt P19320); test: In vitro potency against TNF alpha induced expression of VCAM-1 on human vascular endothelial cells using CAM ELISA assay; outline: as §1
T2 sequence (P19320 whole entry): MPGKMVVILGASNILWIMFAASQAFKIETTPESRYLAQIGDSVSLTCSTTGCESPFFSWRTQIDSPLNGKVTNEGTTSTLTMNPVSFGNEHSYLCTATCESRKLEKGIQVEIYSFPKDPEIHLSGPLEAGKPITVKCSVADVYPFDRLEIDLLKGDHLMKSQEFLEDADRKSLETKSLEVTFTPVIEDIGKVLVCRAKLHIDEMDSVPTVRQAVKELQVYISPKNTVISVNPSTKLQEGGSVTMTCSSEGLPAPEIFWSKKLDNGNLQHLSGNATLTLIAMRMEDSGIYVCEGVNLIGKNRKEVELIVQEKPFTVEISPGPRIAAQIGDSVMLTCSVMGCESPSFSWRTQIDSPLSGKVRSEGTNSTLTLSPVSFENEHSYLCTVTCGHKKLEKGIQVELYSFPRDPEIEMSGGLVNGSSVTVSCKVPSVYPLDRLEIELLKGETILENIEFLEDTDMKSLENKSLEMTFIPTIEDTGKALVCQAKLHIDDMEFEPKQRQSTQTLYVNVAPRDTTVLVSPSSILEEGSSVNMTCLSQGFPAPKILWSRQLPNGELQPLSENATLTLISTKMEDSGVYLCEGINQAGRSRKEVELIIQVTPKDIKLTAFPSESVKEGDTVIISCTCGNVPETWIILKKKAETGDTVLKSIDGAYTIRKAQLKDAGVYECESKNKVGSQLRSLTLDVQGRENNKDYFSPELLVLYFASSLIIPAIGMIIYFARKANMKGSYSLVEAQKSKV

[3] = In vitro potency against TNF alpha induced expression of Selectin E on human vascular endothelial cells using CAM ELISA assay
[4] = In vitro potency against TNF alpha induced expression of intercellular adhesion molecule-1 on human vascular endothelial cells using CAM ELISA assay

Chain of Intercellular adhesion molecule 1 (P05362 whole entry): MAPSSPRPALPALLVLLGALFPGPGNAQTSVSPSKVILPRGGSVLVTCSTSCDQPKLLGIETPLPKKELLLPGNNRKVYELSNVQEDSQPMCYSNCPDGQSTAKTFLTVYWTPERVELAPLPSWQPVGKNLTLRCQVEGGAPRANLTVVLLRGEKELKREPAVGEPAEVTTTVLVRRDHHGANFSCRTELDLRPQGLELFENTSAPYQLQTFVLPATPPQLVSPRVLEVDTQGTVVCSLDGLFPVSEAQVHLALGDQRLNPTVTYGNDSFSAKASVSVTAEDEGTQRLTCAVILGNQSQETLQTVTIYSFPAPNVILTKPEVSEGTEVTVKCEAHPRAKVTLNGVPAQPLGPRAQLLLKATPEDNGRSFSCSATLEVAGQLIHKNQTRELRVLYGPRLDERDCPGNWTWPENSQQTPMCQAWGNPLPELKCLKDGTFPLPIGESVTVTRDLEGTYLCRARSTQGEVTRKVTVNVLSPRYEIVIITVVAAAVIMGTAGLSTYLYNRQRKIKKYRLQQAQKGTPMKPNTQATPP

| SMILES | IC50 [1] [nM] | IC50 (E-selectin) [nM] | IC50 [2] [nM] | IC50 [3] [nM] | IC50 [4] [nM] |
| --- | --- | --- | --- | --- | --- |
| Cc1ccc(Sc2cncc3sc(C(C)N=O)cc23)cc1 (centres undefined) [1-(4-p-Tolylsulfanyl-thieno[2,3-c]pyridin-2-yl)-ethanone oxime] | 85 | 55 | > 1000 | – | – |
| NC(=O)c1cc2c(Sc3ccc(Cl)c(Cl)c3)cncc2s1 [4-(3,4-Dichloro-phenylsulfanyl)-thieno[2,3-c]pyridine-2-carboxylic acid amide] | – | – | > 1000 | 100 | 37 |
| Cc1ccc(Sc2cncc3sc(C(N)=O)cc23)cc1C [4-(3,4-Dimethyl-phenylsulfanyl)-thieno[2,3-c]pyridine-2-carboxylic acid amide] | – | – | > 1000 | 13 | 8 |
| NC(=O)c1cc2c(Sc3ccc(C(F)(F)F)cc3)cncc2s1 [4-(4-Trifluoromethyl-phenylsulfanyl)-thieno[2,3-c]pyridine-2-carboxylic acid amide] | – | – | > 100 | 44 | 39 |
| CCc1cc2c(Cl)ncnc2s1 [4-Chloro-6-ethyl-thieno[2,3-d]pyrimidine] | – | – | 18000 | 27000 | > 100000 |
| Cc1cccc(Sc2cncc3sc(C(N)=O)cc23)c1 [4-m-Tolylsulfanyl-thieno[2,3-c]pyridine-2-carboxylic acid amide] | – | – | > 4000 | 45 | 140 |
| Cc1ccc(Sc2cncc3sc(CN=O)cc23)cc1 [4-p-Tolylsulfanyl-thieno[2,3-c]pyridine-2-carbaldehyde oxime] | 1900 | 1500 | > 4000 | – | – |
| Cc1ccc(Sc2cncc3sc(C(N)=S)cc23)cc1 [4-p-Tolylsulfanyl-thieno[2,3-c]pyridine-2-carbothioic acid amide] | – | – | 19000 | 150 | 160 |
| Cc1ccc(Sc2cncc3sc(C(=O)NCCCN4CCOCC4)cc23)cc1 [4-p-Tolylsulfanyl-thieno[2,3-c]pyridine-2-carboxylic acid (3-morpholin-4-yl-propyl)-amide] | – | – | > 4000 | > 4000 | > 4000 |
| Cc1ccc(Sc2cncc3sc(C(N)=O)cc23)cc1 [4-p-Tolylsulfanyl-thieno[2,3-c]pyridine-2-carboxylic acid amide] | – | – | > 1000 | – | – |
| Cc1ccc(Sc2cncc3sc(C(=O)NN)cc23)cc1 [4-p-Tolylsulfanyl-thieno[2,3-c]pyridine-2-carboxylic acid hydrazide] | – | – | 46000 | 32 | 32 |
| CCc1cc2c(NCc3ccccc3)ncnc2s1 [Benzyl-(6-ethyl-thieno[2,3-d]pyrimidin-4-yl)-amine] | – | – | 59000 | 49000 | 56000 |
| CCc1cc2c(=O)[nH]cnc2s1 [MLS000029626] | – | – | > 100000 | > 100000 | > 100000 |

Continued, values first:

| IC50 [1] [nM] | IC50 (E-selectin) [nM] | IC50 [2] [nM] | IC50 [3] [nM] | IC50 [4] [nM] | SMILES |
| --- | --- | --- | --- | --- | --- |
| – | – | 770 | 43 | 54 | Cc1ccc(Sc2cncc3sc(C(N)=O)cc23)c(C)c1 [4-(2,4-Dimethyl-phenylsulfanyl)-thieno[2,3-c]pyridine-2-carboxylic acid amide] |
| – | – | > 1000 | 600 | 570 | Cc1occc1Sc1cncc2sc(C(N)=O)cc12 [4-(2-Methyl-furan-3-ylsulfanyl)-thieno[2,3-c]pyridine-2-carboxylic acid amide] |
| – | – | 65000 | 660 | 2300 | NC(=O)c1cc2c(Sc3ccccn3)cncc2s1 [4-(Pyridin-2-ylsulfanyl)-thieno[2,3-c]pyridine-2-carboxylic acid amide] |
| – | – | 17000 | 95000 | 99000 | CCc1cc2c(SCc3ccccc3)ncnc2s1 [4-Benzylsulfanyl-6-ethyl-thieno[2,3-d]pyrimidine] |
| – | – | 15000 | 16000 | 39000 | Cc1ccc(Sc2ccnc3sc(C(N)=O)cc23)cc1 [4-p-Tolylsulfanyl-thieno[2,3-b]pyridine-2-carboxylic acid amide] |
| – | – | 2100 | 1700 | 1800 | Cc1ccc(Sc2cncc3sccc23)cc1 [4-p-Tolylsulfanyl-thieno[2,3-c]pyridine] |
| – | – | 3500 | 4000 | 5000 | CCc1cc2c(Sc3nnc(C)s3)ncnc2s1 [6-Ethyl-4-(5-methyl-[1,3,4]thiadiazol-2-ylsulfanyl)-thieno[2,3-d]pyrimidine] |
| – | – | > 4000 | > 4000 | > 4000 | Cc1ccc(Sc2cncc3sc(/C=N/OCC(=O)O)cc23)cc1 [(4-p-Tolylsulfanyl-thieno[2,3-c]pyridin-2-ylmethyleneaminooxy)-acetic acid] |
| – | – | 2500 | 3000 | 6300 | CCc1cc2c(Sc3nnc(N)s3)ncnc2s1 [GNF-Pf-1931] |

From BindingDB's records for doi:10.1021/jm000452m (Abbott Laboratories, 2001)
